Source: PubChem
OX1R antag-1 = antagonists of human orexin 1 receptor (OX1R) | Orexin/Hypocretin receptor type 1 (Homo sapiens), O43613 | OX1R-expressing cells, FRET antagonist read-out | inhibition, % at 6.6 µM | 330,000 compounds, 1.8% hits; in the data active = inhibition mostly above about 38%, no sharp cut-off; inactive = mostly below about 40%;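 note: 0% = agonist challenge alone and 100% = reference antagonist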
MPTP inh = mitochondrial permeability transition pore inhibitors, primary screen, biochemical, isolated mouse mitochondria, absorbance. Ca2+ swelling absorbance, 30 min. 360,000 compounds, 1.4% hits. inhibition, % at 10 µM. AID 602449, 2012;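 active = inhibition of 50% or more, scaled per plate between neutral and stimulator controls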;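 note: 0% = DMSO wells given calcium and 100% = 1 mM EGTA wells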
CHO parental Ca = ATP-evoked calcium signal inhibitors, parental CHO, primary screen, counter-screen for OX1R antagonist project, cell-based, fluorescence, Fluo-8 calcium dye; 330,000 compounds, 0.63% hits; parental CHO-K1, ATP-induced calcium, Fluo-8 fluorescence; inhibition, % at 5.6 µM; AID 463079, 2010;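 active = inhibition above that plate's mean sample inhibition plus 3 SD, cut at about 26% in these data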;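 note: 0% = ATP-challenged DMSO wells and 100% = DMSO wells without ATP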
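Assay system: parental CHO cells; Read-out basis: percent inhibition of ATP-evoked calcium rise, normalized to controls; Benchmarks: ATP and no-ATP DMSO wells; Compound dosing: single nominal dose of 5.6 µM per compound; Signal: Fluo-8 calcium dye fluorescence; Also added: ATP as calcium-mobilizing challenge; Repeats: singlicate.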
GPR7 antagonist = GPR7 receptor antagonists, primary screen, cell-based, fluorescence, single concentration; inhibition, % at 4.4 µM; AID 1861, 2009; 290,000 compounds, 1.1% hits; Neuropeptides B/W receptor type 1 (Homo sapiens), P48145; GPR7-expressing cells, fluorescence antagonist assay; in the data active = inhibition above about 16%, passing the limit was not always enough;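 note: cells stimulated with the agonist NPW; 0% = agonist with vehicle and 100% = vehicle without agonist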
Target sequence (P48145 whole entry, looked up): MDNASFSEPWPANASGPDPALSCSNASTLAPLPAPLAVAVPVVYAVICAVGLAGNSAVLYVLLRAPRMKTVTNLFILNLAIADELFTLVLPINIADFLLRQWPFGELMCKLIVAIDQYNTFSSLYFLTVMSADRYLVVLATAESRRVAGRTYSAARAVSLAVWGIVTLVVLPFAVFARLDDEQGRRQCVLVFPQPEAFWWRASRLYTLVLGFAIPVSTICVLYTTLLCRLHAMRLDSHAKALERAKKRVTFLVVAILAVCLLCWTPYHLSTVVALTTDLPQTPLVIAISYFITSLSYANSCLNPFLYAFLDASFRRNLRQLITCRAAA
OX1R antag-2 = OX1R (HCRTR1) antagonists, primary screen, fluorescence, CHO/OX1R cells, Fluo-8 calcium, orexin A. Orexin/Hypocretin receptor type 1 (Homo sapiens), O43613. Fluo-8 calcium fluorescence. inhibition, % at 5 µM. 330,000 compounds, 0.43% hits. AID 434989, 2010;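 active = inhibition above its plate's threshold, mean inhibition of all tested compounds on the plate plus 3 SD, cut at about 37% in these data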;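 note: 0% = orexin A challenge wells and 100% = SB-334867-A antagonist wells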
MPTP counter = fluorescence retest of MPTP screen hits in isolated mitochondria, single concentration. shares compounds with MPTP inh. membrane potential, Rhodamine 123 fluorescence. inhibition, % at 10 µM. 5,000 compounds, 78% hits. AID 624504, 2012; in the data active = inhibition above about 22%;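 note: 0% = DMSO vehicle and 100% = positive control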
MPTP swell DR = mitochondrial permeability transition pore inhibitors, dose response, biochemical, absorbance, uHTS hits. shares compounds with MPTP inh. isolated mitochondria swelling. IC50, µM. 780 compounds, 58% hits; in the data active = IC50 below about 20 µM
MPTP counter DR = fluorescent counter-screen in isolated mitochondria, dose response, counter-screen for MPTP inhibitor project, biochemical, fluorescence, uHTS hits; shares compounds with MPTP inh; 780 compounds, 49% hits; isolated mitochondria counterscreen, fluorescence read-out; IC50, µM; in the data active = IC50 below about 80 µM
Active calls of the source: *; . = not tested or not shown; + = active, no number. An excerpt weighted towards active compounds, which were near 3.8% of everything screened.

SMILES | OX1R antag-1 | MPTP inh | CHO parental Ca | GPR7 antagonist | OX1R antag-2 | MPTP counter | others
COc1ccc(NS(=O)(=O)c2ccc(N3CCCC3)c(N)c2)cc1 | 11 | 78* | -1 | 0 | -6 | 84*
Cc1ccc(-c2csc(/C(C#N)=C(\O)CCl)n2)cc1 | . | 91* | . | 4 | . | 64*
Cc1cc(OC(=O)c2cc([N+](=O)[O-])ccc2Cl)c([N+](=O)[O-])c(=O)[nH]1 | 17 | 1 | -6 | -11 | -3 | .
S=C(Nc1ccccc1)Nc1cccc(Br)c1 | 15 | 90* | -9 | 6 | 5 | 102*
Cc1ccc2c(c1)N(C(=O)CCC(=O)N1CCN(c3ccccc3)CC1)CCO2 | 14 | -2 | -15 | -6 | -17 | .
Cn1c(=O)n(C)c2cc(S(=O)(=O)NCCc3ccccc3)ccc21 | 43 | 59* | -7 | 2 | -15 | 24*
O=C(CSCc1ccc(Cl)cc1Cl)Nc1nccs1 | 8 | 3 | -6 | 8 | -3 | .
CCn1c(O)c(/C=C2\C=Nc3ccccc32)sc1=Nc1ccccc1 | 12 | 53* | -18 | -10 | -59 | 59*
Cc1ccccc1NS(=O)(=O)c1cc(C(=O)Nc2cccc([N+](=O)[O-])c2)ccc1C | 29 | 98* | 0 | -2 | 9 | 78*
Cc1ccc2nc(/C(C#N)=C\c3ccc(Oc4ccc([N+](=O)[O-])cn4)cc3)[nH]c2c1 | 28 | 65* | -3 | -4 | 2 | 19 | MPTP swell DR=>100;MPTP counter DR=10*
COC(=O)[C@]1(C)N[C@H](CN(C)C(=O)c2ccc(F)cc2)[C@@H]2C(=O)N(Cc3ccccc3)C(=O)[C@@H]21 | 6 | 2 | -12 | . | -8 | .
O=C(COC(=O)Cc1ccc(S(=O)(=O)N2CCOCC2)s1)Nc1ccc(F)cc1F | -3 | -3 | -4 | . | -8 | .
COc1cc2c(NCCCCCO)ncnc2c(OC)c1OC | . | 0 | . | . | . | .
CC(=O)c1cc(N2CCOCC2)ccc1[N+](=O)[O-] | . | 0 | . | 6 | . | .
Cc1ccc(N=Cc2cc(Cc3ccccc3Cl)cc([N+](=O)[O-])c2O)c(O)c1 | 25 | 84* | 0 | -15 | -14 | 53*
Cc1ccc(C(=O)NCC(=O)NCC(=O)OCc2ccc(Oc3ccc([N+](=O)[O-])cc3)cc2)cc1 | 49 | 51* | 46* | 2 | 59* | 52*
c1ccc(CCOn2ccnc2)cc1 | 2 | 1 | 10 | -10 | 6 | .
c1ccc(CCCCN2C(Nc3ccccc3)=NC[C@@H]2Cc2ccccc2)cc1 | 35 | 11 | -14 | . | -8 | .
COc1cccc(NC(=O)c2nnn(CC(=O)Nc3cc(C)cc(C)c3)c2N)c1 | -3 | 0 | 10 | -3 | -3 | .
CCCCCCc1cc2cc(S(=O)(=O)c3ccc(F)cc3)c(=O)oc2cc1O | 17 | 81* | 17 | -4 | 8 | 93*
CCC(=O)NC(c1ccc([N+](=O)[O-])cc1)c1c(O)ccc2ccccc12 (configuration not stated) | 16 | 36 | -8 | 4 | -9 | .
O=C(O)c1ccc(Nc2ccc([N+](=O)[O-])c3nonc23)cc1 | . | 10 | . | 1 | . | .
CNC(=O)COc1ccc2oc3c(c2c1)CCCC3 | 38 | 1 | -14 | -4 | -9 | .
O=C(NCCSCc1ccco1)Nc1cccc(Cl)c1 | 8 | 79* | -10 | -7 | 7 | 79*
Cc1nc(NC(C)c2ccccc2)c2oc3ccccc3c2n1 (configuration not stated) | 51 | 64* | 26 | 1 | 14 | 96*
